Source: ChEMBL document CHEMBL4842325, “Lanosterol 14α-demethylase (CYP51)/histone deacetylase (HDAC) dual inhibitors for treatment of Candida tropicalis and Cryptococcus neoformans infections” (Eur J Med Chem, 2021)
Values after ≈ are worked out from the molar mass of the structure shown. Active and inactive are the calls of the source. The calls are words filed in the database; no cut-off is given here.

What was measured:
[1] = system: Cryptococcus neoformans; experiment: Downregulation of CAP59 gene expression in Cryptococcus neoformans H99 at 2 ug/ml measured after 24 hrs by qRT-PCR analysis; type: functional; details: dose 2.0 µg/ml
Outline: (§1)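 Exponential-phase C. neoformans H99 inoculated into 50 mL YPD with compound. Incubated 35 °C for 24 h, then cultures ground in liquid nitrogen for RNA isolation. Transcript levels of capsule-associated genes quantified by RT-qPCR. Three independent experiments, mean ± SD, t-test.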

[2] = system: Cryptococcus neoformans; experiment: Downregulation of HOS3 mRNA expression in Cryptococcus neoformans H99 at 2 ug/ml measured after 24 hrs by qRT-PCR analysis; type: functional; details: dose 2.0 µg/ml
Outline: (§2)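 Exponentially growing C. neoformans H99 inoculated into 50 mL YPD with compound and incubated 35 °C for 24 h. Cells ground in liquid nitrogen before total RNA isolation, then reverse transcription and real-time RT-qPCR. Means ± SD of three independent assays.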

[3] = system: Candida albicans; experiment: Antifungal activity against fluconazole-sensitive Candida albicans 10061 assessed as inhibition of fungal growth; type: functional
[4] = system: Cryptococcus neoformans; experiment: Antifungal activity against Cryptococcus neoformans H99 infected in ICR mouse model assessed as reduction in fungal burden in brain at 20 mg/kg, po administered once a day for 5 days; type: functional, organism-based; details: time 5.0 day
Outline: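 Immunosuppression by intraperitoneal cyclophosphamide 24 h before infection. Infected on day 0 by intravenous 2 × 10⁵ CFU C. neoformans H99. Oral treatment once daily for 5 consecutive days, starting 24 h post infection; saline group as blank. Brains taken on day 6 and homogenized, dilutions plated on SDA at 35 °C for 48 h. Colonies counted for burden; groups compared by ANOVA.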

[5] = system: Candida tropicalis; experiment: Antifungal activity against fluconazole-resistant Candida tropicalis 5008 assessed as inhibition of cell proliferation at 8 ug/ml measured for 48 hrs by time growth curve assay; type: functional, organism-based; details: dose 8.0 µg/ml
Outline: (§3)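 Exponential-phase cells from YEPD resuspended in 3 mL fresh RPMI 1640 at 1 × 10⁵ cells/mL (C. tropicalis 5008) or 1 × 10⁶ cells/mL (C. neoformans H99). Compound at several concentrations; cultures shaken at 240 rpm, 30 °C. Growth read as OD₆₃₀ at 0, 6, 12, 24, 36 and 48 h. Done in triplicate.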

[6] = system: Cryptococcus neoformans; experiment: Antifungal activity against fluconazole-sensitive Cryptococcus neoformans H99 assessed as inhibition of cell proliferation at 2 to 8 ug/ml measured for 48 hrs by time growth curve assay; type: functional, organism-based; details: dose 2-8 µg/ml; outline: as §3
[7] = system: Candida tropicalis; experiment: microbe, parasite or virus in culture; type: functional; details: 3890, time 48 hrs
[8] = system: Cryptococcus neoformans; experiment: Downregulation of CLR62 mRNA expression in Cryptococcus neoformans H99 at 2 ug/ml measured after 24 hrs by qRT-PCR analysis; type: functional; details: dose 2.0 µg/ml; outline: as §2
[9] = system: Cryptococcus neoformans; experiment: Downregulation of HOS1 mRNA expression in Cryptococcus neoformans H99 at 2 ug/ml measured after 24 hrs by qRT-PCR analysis; type: functional; details: dose 2.0 µg/ml; outline: as §2
[10] = system: Candida tropicalis; experiment: Downregulation of MDR1 mRNA expression in Candida tropicalis 5008 at 4 ug/ml measured after 24 hrs by qRT-PCR analysis; type: functional; details: dose 4.0 µg/ml
Outline: (§4)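 Exponential-phase C. tropicalis 5008 inoculated into 10 mL YPD with compound at several concentrations, DMSO as blank control. Incubated 35 °C for 24 h. Total RNA isolated on columns and reverse-transcribed. Real-time RT-PCR with ACT1 as internal control. Mean of 3 independent assays ± SD.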

[11] = system: Cryptococcus neoformans; experiment: Downregulation of CAP10 gene expression in Cryptococcus neoformans H99 at 2 ug/ml measured after 24 hrs by qRT-PCR analysis; type: functional; details: dose 2.0 µg/ml; outline: as §1
[12] = system: Cryptococcus neoformans; experiment: Inhibition of CYP51 in Cryptococcus neoformans H99 assessed as lanosterol level at 4 ug/ml by GC-MS analysis; parameters: scale not given: the % may be the effect or the level left; details: dose 4.0 µg/ml
[13] = system: HUVEC; experiment: Cytotoxicity against human HUVEC assessed as reduction in cell viability; type: cell-based
[14] = system: Cryptococcus neoformans; experiment: Downregulation of HDA1 mRNA expression in Cryptococcus neoformans H99 at 2 ug/ml measured after 24 hrs by qRT-PCR analysis; type: functional; details: dose 2.0 µg/ml; outline: as §2
[15] = system: Candida albicans; experiment: Antifungal activity against fluconazole-sensitive Candida albicans 9770 assessed as inhibition of fungal growth; type: functional
[16] = system: Candida tropicalis; experiment: Antifungal activity against Candida tropicalis 5008 assessed as inhibition of fungal filamentation by measuring reduction in hyphae formation at 1 ug/ml incubated for 7 hrs by cell inverted imaging microscopic analysis; type: functional, organism-based; details: dose 1.0 µg/ml
Outline: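 C. tropicalis 5008 from exponential YEPD culture diluted in spider medium to 1 × 10⁵ CFU/mL. Compound added at several concentrations, with fluconazole as positive drug. Incubated 37 °C for 7 h, then morphology compared with the no-drug group by live-cell inverted microscopy.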

[17] = system: Cryptococcus neoformans; experiment: Downregulation of RPD3 mRNA expression in Cryptococcus neoformans H99 at 2 ug/ml measured after 24 hrs by qRT-PCR analysis; type: functional; details: dose 2.0 µg/ml; outline: as §2
[18] = system: Cryptococcus neoformans; experiment: Downregulation of CLR61 mRNA expression in Cryptococcus neoformans H99 at 2 ug/ml measured after 24 hrs by qRT-PCR analysis; type: functional; details: dose 2.0 µg/ml; outline: as §2
[19] = system: Cryptococcus neoformans; experiment: Downregulation of HOS2 mRNA expression in Cryptococcus neoformans H99 at 2 ug/ml measured after 24 hrs by qRT-PCR analysis; type: functional; details: dose 2.0 µg/ml; outline: as §2
[20] = system: Candida tropicalis; experiment: Downregulation of CDR1 mRNA expression in Candida tropicalis 5008 at 4 ug/ml measured after 24 hrs by qRT-PCR analysis; type: functional; details: dose 4.0 µg/ml; outline: as §4
[21] = system: Cryptococcus neoformans; experiment: Inhibition of CYP51 in Cryptococcus neoformans H99 assessed as eburicol level at 4 ug/ml by GC-MS analysis (reference value: 39.82%); parameters: scale not given: the % may be the effect or the level left; details: dose 4.0 µg/ml
[22] = system: Candida albicans; experiment: microbe, parasite or virus in culture; type: functional; details: 7781
[23] = system: Cryptococcus neoformans; experiment: Inhibition of capsule formation in Cryptococcus neoformans H99 assessed as reduction in capsule size at 40 to 50 ug/ml incubated for 24 hrs by laser scanning confocal microscopic analysis; type: functional; details: dose 40-50 µg/ml
Outline: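 Exponential C. neoformans H99 resuspended in PBS at 1 × 10⁷ cells/mL. Cells cultured in DMEM with FBS and compound at 37 °C under 10% CO₂ for 24 h, with an untreated control. Stained with India ink and imaged by laser scanning confocal microscopy at 63×, 10 random fields. Whole-cell and cell-body diameters measured to derive capsule size.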

[24] = system: Candida albicans; experiment: Antifungal activity against fluconazole-sensitive Candida albicans SC5314 assessed as inhibition of fungal growth; type: functional
[25] = system: Candida tropicalis; experiment: microbe, parasite or virus in culture; type: functional; details: 5008, time 48 hrs
[26] = system: Cryptococcus neoformans; experiment: Inhibition of CYP51 in Cryptococcus neoformans H99 assessed as ergosterol level at 4 ug/ml by GC-MS analysis (reference value: 60.18%); parameters: scale not given: the % may be the effect or the level left; details: dose 4.0 µg/ml
[27] = system: Candida albicans; experiment: microbe, parasite or virus in culture; type: functional; details: 4108
[28] = system: Cryptococcus neoformans; experiment: Inhibition of biofilm formation in Cryptococcus neoformans H99 at 64 ug/ml incubated for 24 hrs by XTT reduction assay; type: functional
Outline: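 C. tropicalis 5008 or C. neoformans H99 from exponential YEPD culture diluted in RPMI 1640 to 1 × 10⁶ CFU/mL. Adhesion at 37 °C for 1.5 h. Results given as percent inhibition versus untreated wells. Three independent experiments, mean ± SD, t-test.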

Question: O=C(CCCCCCCOc1ccc(CN2CCN(CC(O)(Cn3cncn3)c3ccc(F)cc3F)CC2)cc1)NO (stereo not drawn) was tested. Which inhibition [1] did it give?
Answer: inactive

Question: What about the inhibition [2] of the same molecule?
Answer: Active

Question: What about the MIC80 [3] of the same molecule?
Answer: 16 µg/mL (≈ 27.3 µM)

Question: What about the Activity [4] of the same molecule?
Answer: Active

Question: What about the Activity [5] of the same molecule?
Answer: Active

Question: And the Activity [6]?
Answer: Active

Question: And the MIC80 [7]?
Answer: 0.5 µg/mL (≈ 0.852 µM)

Question: What about the inhibition [8] of the same molecule?
Answer: Active

Question: And the inhibition [9]?
Answer: Active

Question: And the inhibition [10]?
Answer: Active

Question: What about the inhibition [11] of the same molecule?
Answer: Active

Question: What about the Activity [12] of the same molecule?
Answer: 9.59%

Question: And the IC50 [13]?
Answer: 5.9 µg/mL (≈ 10.1 µM)

Question: What about the inhibition [14] of the same molecule?
Answer: Active

Question: And the MIC80 [15]?
Answer: 16 µg/mL (≈ 27.3 µM)

Question: And the Activity [16]?
Answer: Active

Question: And the inhibition [17]?
Answer: Active

Question: And the inhibition [18]?
Answer: Active

Question: And the inhibition [19]?
Answer: Active

Question: And the inhibition [20]?
Answer: Active

Question: What about the Activity [21] of the same molecule?
Answer: 71.3%

Question: And the MIC80 [22]?
Answer: 1 µg/mL (≈ 1.7 µM)

Question: And the inhibition [23]?
Answer: Active

Question: And the MIC80 [24]?
Answer: 8 µg/mL (≈ 13.6 µM)

Question: What about the MIC80 [25] of the same molecule?
Answer: 0.5 µg/mL (≈ 0.852 µM)

Question: What about the Activity [26] of the same molecule?
Answer: 19.1%

Question: And the MIC80 [27]?
Answer: 8 µg/mL (≈ 13.6 µM)

Question: And the inhibition at 64 µg/mL [28]?
Answer: 70%
